Assay [1] relates to MKN-28. As to the kind of experiment: Induction of apoptosis in human MKN28 cells assessed as viable cells at 6 uM after 48 hrs by annexin V-FITC/PI staining based flow cytometry (reference value: 100%). In kind it is functional. The note with it: MKN-28, 48 h, read-out: Activity. The method, boiled down:
(§1)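 MKN-28 cells (3 × 10^5/well) treated at 2, 6 and 8 μM for 48 h. Stained with annexin V-FITC and PI using a kit per the maker's protocol, then analysed by flow cytometry. Apoptotic populations quantified, early and late apoptosis counted separately. Data given as mean with SD; one-way ANOVA with Tukey's post hoc test.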
In general terms: Flow cytometry measures light scatter and fluorescence of single cells or particles in a stream.

For assay [2], the system named is MKN-28. As to the kind of experiment: Induction of mitochondrial apoptosis in human MKN28 cells assessed as decrease in bcl-2 expression level at 2 to 8 uM after 48 hrs by Western blot analysis. It counts as functional, cell-based. The method, boiled down:
(§2)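 MKN-28 cells (1 × 10^6/dish) cultured with compound at 2, 6 and 8 μM for 48 h. Cells lysed for 30 min on ice in RIPA buffer with DTT, PMSF and phosphatase inhibitor, then spun at 14000g, 4 °C, 15 min. Protein measured by BCA. Blots probed for Bcl-2, Bax, Bad, cleaved and pro-caspase-3 and -9, with β-actin as loading control.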
(In western blotting, separated proteins are transferred to a membrane and probed.)

Assay [3] concerns MKN-28. As to the kind of experiment: Induction of apoptosis in human MKN28 cells assessed as early apoptotic cells at 2 uM after 48 hrs by annexin V-FITC/PI staining based flow cytometry (reference value: 0.043%). It counts as functional. The method, boiled down: as §1
For assay [4], the system named is MKN-28. As to the kind of experiment: Induction of apoptosis in human MKN28 cells assessed as late apoptotic cells at 8 uM after 48 hrs by annexin V-FITC/PI staining based flow cytometry (reference value: 0%). In kind it is functional. The essentials:
as §1

Assay [5] deals with MKN-28. As to the kind of experiment: Induction of apoptosis in human MKN28 cells assessed as increase in early apoptotic cells after 48 hrs by annexin V-FITC/PI staining based flow cytometry. It counts as functional, cell-based. The essentials:
as §1

Assay [6] can be described thus: Cytotoxicity against human MCF7 cells assessed as inhibition of cell proliferation after 48 hrs by MTT assay. In kind it is functional, cell-based. The note with it: MCF7, 48 h. The method, boiled down:
(§3)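 Cells grown in DMEM with 10% FBS, 100 U/mL penicillin, 100 μg/mL streptomycin, 37 °C, 5% CO2. Seeded 5 × 10^3 cells/well, 12 h, then exposed to compounds for 48 h. MTT (5 mg/mL stock) added for 4 h at 37 °C, formazan dissolved in DMSO, absorbance read at 570 nm. IC50 relative to untreated control. Triplicate, repeated twice; cis-platinum as positive control.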
On the technique in general: Formazan colour is commonly taken as a measure of viable cells.

Assay [7] concerns MKN-28. As to the kind of experiment: Induction of mitochondrial apoptosis in human MKN28 cells assessed as caspase 9 activation at 2 to 8 uM after 48 hrs by Western blot analysis. In kind it is functional, cell-based. The essentials:
as §2

The nature of assay [8]: Cytotoxicity against human A549 cells assessed as inhibition of cell proliferation after 48 hrs by MTT assay. In kind it is functional, cell-based. The note with it: A549, 48 h. The method, boiled down: as §3
Assay [9] relates to MKN-28. As to the kind of experiment: Induction of apoptosis in human MKN28 cells assessed as late apoptotic cells at 6 uM after 48 hrs by annexin V-FITC/PI staining based flow cytometry (reference value: 0%). It counts as functional. The essentials:
as §1

Assay [10] has as its system MKN-28. As to the kind of experiment: Induction of apoptosis in human MKN28 cells assessed as early apoptotic cells at 8 uM after 48 hrs by annexin V-FITC/PI staining based flow cytometry (reference value: 0.043%). In kind it is functional. The method, boiled down:
as §1

The test system of assay [11] is MKN-28. As to the kind of experiment: Induction of apoptosis in human MKN28 cells assessed as increase in late apoptotic cells after 48 hrs by annexin V-FITC/PI staining based flow cytometry. In kind it is functional, cell-based. The method, boiled down:
as §1

Assay [12] deals with MKN-28. As to the kind of experiment: Induction of apoptosis in human MKN28 cells assessed as necrotic cells at 8 uM after 48 hrs by annexin V-FITC/PI staining based flow cytometry (reference value: 0%). In kind it is functional. The essentials:
as §1

The test system of assay [13] is MKN-28. As to the kind of experiment: Induction of apoptosis in human MKN28 cells assessed as necrotic cells at 6 uM after 48 hrs by annexin V-FITC/PI staining based flow cytometry (reference value: 0%). In kind it is functional. The method, boiled down:
as §1

Assay [14] has as its system MKN-28. As to the kind of experiment: Induction of mitochondrial apoptosis in human MKN28 cells assessed as increase in bax expression level at 2 to 8 uM after 48 hrs by Western blot analysis. It counts as functional, cell-based. The essentials: as §2
Assay [15] deals with MKN-28. As to the kind of experiment: Induction of mitochondrial apoptosis in human MKN28 cells assessed as caspase 3 activation at 2 to 8 uM after 48 hrs by Western blot analysis. In kind it is functional, cell-based. The method, boiled down:
as §2

Assay [16] deals with MKN-28. As to the kind of experiment: Induction of apoptosis in human MKN28 cells assessed as viable cells at 2 uM after 48 hrs by annexin V-FITC/PI staining based flow cytometry (reference value: 100%). The note with it: MKN-28, 48 h, read-out: Activity. In kind it is functional. The method, boiled down:
as §1

The test system of assay [17] is MKN-28. As to the kind of experiment: Induction of apoptosis in human MKN28 cells assessed as late apoptotic cells at 2 uM after 48 hrs by annexin V-FITC/PI staining based flow cytometry (reference value: 0%). In kind it is functional. The method, boiled down:
as §1

Assay [18] is described as follows: Cytotoxicity against human MKN28 cells assessed as inhibition of cell proliferation after 48 hrs by MTT assay. In kind it is functional, cell-based. The note with it: MKN-28, 48 h. The essentials: as §3
The test system of assay [19] is MKN-28. As to the kind of experiment: Induction of apoptosis in human MKN28 cells assessed as viable cells at 8 uM after 48 hrs by annexin V-FITC/PI staining based flow cytometry (reference value: 100%). The note with it: MKN-28, 48 h, read-out: Activity. It counts as functional. The method, boiled down:
as §1

In assay [20] the test system is MKN-28. As to the kind of experiment: Induction of apoptosis in human MKN28 cells assessed as necrotic cells at 2 uM after 48 hrs by annexin V-FITC/PI staining based flow cytometry (reference value: 0%). It counts as functional. The method, boiled down: as §1
Assay [21] deals with MKN-28. As to the kind of experiment: Induction of apoptosis in human MKN28 cells assessed as early apoptotic cells at 6 uM after 48 hrs by annexin V-FITC/PI staining based flow cytometry (reference value: 0.043%). It counts as functional. The method, boiled down:
as §1

Assay [22] relates to MKN-28. As to the kind of experiment: Induction of mitochondrial apoptosis in human MKN28 cells assessed as increase in bad expression level at 2 to 8 uM after 48 hrs by Western blot analysis. In kind it is functional, cell-based. The method, boiled down:
as §2

The source made the active and inactive calls. The rule behind the calls is not given here.

Broadly, the IC50 is the concentration at which inhibition is half-maximal.

For the compound `CCO[C@@H]1O[C@@H](C=C(C)C)C[C@H]1[C@@H]1CC=C2[C@]3(C)[C@H](O)C[C@H]4C(C)(C)[C@H](O)CC[C@]4(C)[C@H]3CC[C@]21C`, in the assay on MKN-28 [1], the viability at 6 µM came to 78.9%. For the same compound, the result with MKN-28 [2], in the assay with MKN-28 [7], with MKN-28 [14], with MKN-28 [15] and in the assay on MKN-28 [22] was Active. Also, the Activity in the assay with MKN-28 [3] is 3.21%; in the assay on MKN-28 [4] it was 21%; in the assay on MKN-28 [5] it was “Dose-dependent effect”; in the assay on MKN-28 [9] it was 12.6%; in the assay with MKN-28 [10], 12.4%; in the assay with MKN-28 [11] it was “Dose-dependent effect”. For the same compound, the Activity was found to be 0.685% in the assay with MKN-28 [12]; 2.51% in the assay with MKN-28 [13]; 2.69% with MKN-28 [17]; 0.869% in the assay on MKN-28 [20]; 5.76% with MKN-28 [21]. For the same compound, the concentration for half-maximal inhibition (IC50) in assay [6] was found to be 9.1 µM; in [8] it was 5.6 µM; in assay [18] it was 2.5 µM. Also, in the assay on MKN-28 [16], the viability at 2 µM came out at 93.2%. For the same compound, the viability at 8 µM with MKN-28 [19] was 66%.
For `CO[C@@H]1O[C@H](C=C(C)C)C[C@H]1[C@@H]1CC[C@]2(C)C3=CC[C@H]4C(C)(C)[C@@H](O)CC[C@]4(C)[C@H]3CC[C@@]12C`, the half-maximal inhibitory concentration (IC50) in assay [6] is more than 10 µM; in [8], more than 10 µM; in assay [18] it was 9.8 µM.
`CC1(C)OC[C@H]([C@@H]2CC[C@]3(C)C4=CC[C@H]5C(C)(C)[C@H](O)CC[C@]5(C)[C@H]4CC[C@@]23C)C[C@@H](O)[C@@H]1O`: the IC50 in assay [6], in [8] and in [18] was more than 10 µM in each case.
Turning to `C[C@@H](C[C@@H](O)[C@H](O)C(C)(C)O)[C@@H]1CC=C2[C@]3(C)[C@H](O)[C@@H](O)[C@H]4C(C)(C)C(=O)CC[C@]4(C)[C@H]3CC[C@]21C`, the IC50 in [6], in assay [8] and in assay [18] was more than 10 µM in each case.
